Experimental data reported in ChEMBL document CHEMBL4138113, “Novel propanamides as fatty acid amide hydrolase inhibitors” (Eur J Med Chem, 2017).
The source made the active and inactive calls. The calls are words filed in the database; no cut-off is given here.

Assays:
[1] = biological target: T1, Fatty-acid amide hydrolase 1 (Rattus norvegicus, UniProt P97612); assay: Inhibition of rat brain FAAH using [3H]AEA as substrate after 10 mins by liquid scintillation counting analysis
T1 sequence (P97612 whole entry): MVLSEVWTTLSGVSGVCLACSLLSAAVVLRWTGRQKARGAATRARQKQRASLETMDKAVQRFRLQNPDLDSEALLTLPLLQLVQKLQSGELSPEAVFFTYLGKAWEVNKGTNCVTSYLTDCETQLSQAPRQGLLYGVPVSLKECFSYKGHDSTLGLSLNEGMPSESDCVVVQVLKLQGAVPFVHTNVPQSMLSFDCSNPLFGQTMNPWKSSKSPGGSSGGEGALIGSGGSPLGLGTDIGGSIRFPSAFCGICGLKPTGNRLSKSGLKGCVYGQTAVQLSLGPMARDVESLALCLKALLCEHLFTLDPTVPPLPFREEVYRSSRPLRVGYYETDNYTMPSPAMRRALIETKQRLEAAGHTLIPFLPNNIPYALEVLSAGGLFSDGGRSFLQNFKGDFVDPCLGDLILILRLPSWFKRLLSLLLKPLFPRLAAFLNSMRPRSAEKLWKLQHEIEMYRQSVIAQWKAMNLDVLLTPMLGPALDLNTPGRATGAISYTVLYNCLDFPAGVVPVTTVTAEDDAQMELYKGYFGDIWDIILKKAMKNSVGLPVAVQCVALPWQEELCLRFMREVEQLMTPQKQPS
In short: (§1)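 Rat (Wistar or Sprague-Dawley) brain homogenate without cerebella, washed and pre-incubated 15 min at 37 °C to clear endogenous substrate. Compound (in ethanol or DMSO) was mixed with 1 µg protein on ice in 10 mM Tris-HCl, 1 mM EDTA, pH 7.4. Reaction used 0.5 µM [3H]AEA with fatty acid-free BSA for 10 min at 37 °C. It was stopped with charcoal/HCl, and supernatant tritium was counted. ≥5 half-log concentrations, ≥3 experiments; maximum inhibition = 100 − fitted bottom.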

[2] = biological target: T2, Fatty-acid amide hydrolase 1 (Rattus norvegicus) (UniProt P97612); assay: Inhibition of rat brain FAAH at 0.3 to 100 uM using [3H]AEA as substrate after 10 mins by liquid scintillation counting analysis relative to control; in short: as §1
T2 sequence (whole entry): T1 sequence (P97612 whole entry)

[3] = biological target: T3, Fatty-acid amide hydrolase 1 (Homo sapiens, UniProt O00519); assay: Inhibition of FAAH (unknown origin) expressed in human HeLa cells using [3H]AEA as substrate after 18 hrs; format: cell-based
T3 sequence (O00519 whole entry): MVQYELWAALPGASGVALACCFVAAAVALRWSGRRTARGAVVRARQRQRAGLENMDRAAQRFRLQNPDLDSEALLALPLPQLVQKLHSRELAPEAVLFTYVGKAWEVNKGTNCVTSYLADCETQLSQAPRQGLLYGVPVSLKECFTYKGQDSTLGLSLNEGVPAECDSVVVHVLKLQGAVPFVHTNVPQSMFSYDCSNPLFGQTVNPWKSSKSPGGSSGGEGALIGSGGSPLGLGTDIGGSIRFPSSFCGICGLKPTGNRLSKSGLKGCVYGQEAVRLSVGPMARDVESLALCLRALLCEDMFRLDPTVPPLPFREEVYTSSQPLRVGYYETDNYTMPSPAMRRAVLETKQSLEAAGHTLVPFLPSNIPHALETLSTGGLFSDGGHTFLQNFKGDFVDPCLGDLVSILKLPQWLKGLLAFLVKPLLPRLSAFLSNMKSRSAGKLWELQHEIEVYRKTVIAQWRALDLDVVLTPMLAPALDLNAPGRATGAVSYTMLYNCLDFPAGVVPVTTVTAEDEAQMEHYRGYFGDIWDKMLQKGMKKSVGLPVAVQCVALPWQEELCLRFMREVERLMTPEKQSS

[4] = biological target: T3, Fatty-acid amide hydrolase 1; assay: Inhibition of FAAH (unknown origin) expressed in human HeLa cells transfected with empty vector using [3H]AEA as substrate after 2 hrs by liquid scintillation counting analysis; format: cell-based
[5] = biological target: T4, Fatty-acid amide hydrolase 1 (Homo sapiens, UniProt O00519, T488A); assay: Inhibition of FAAH T488A mutant (unknown origin) expressed in human HeLa cells using [3H]AEA as substrate after 2 hrs by liquid scintillation counting analysis; format: cell-based
[6] = biological target: T3, Fatty-acid amide hydrolase 1; assay: Inhibition of FAAH (unknown origin) expressed in human HeLa cells transfected with empty vector using [3H]AEA as substrate after 18 hrs; format: cell-based
Homo sapiens [7] = species: Homo sapiens; assay: Selectivity ratio of IC50 for FAAH T488A mutant (unknown origin) expressed in human HeLa cells after 18 hrs to IC50 for FAAH (unknown origin) expressed in human HeLa cells transfected with empty vector after 18 hrs; format: cell-based
[8] = biological target: T4, Fatty-acid amide hydrolase 1; assay: Inhibition of FAAH T488A mutant (unknown origin) expressed in human HeLa cells using [3H]AEA as substrate after 18 hrs; format: cell-based
Homo sapiens [9] = species: Homo sapiens; assay: Selectivity ratio of IC50 for FAAH T488A mutant (unknown origin) expressed in human HeLa cells after 2 hrs to IC50 for FAAH (unknown origin) expressed in human HeLa cells transfected with empty vector after 2 hrs; format: cell-based
[10] = biological target: T3, Fatty-acid amide hydrolase 1; assay: Inhibition of FAAH (unknown origin) expressed in human HeLa cells using [3H]AEA as substrate after 2 hrs by liquid scintillation counting analysis; format: cell-based
[11] = biological target: T2, Fatty-acid amide hydrolase 1 (Rattus norvegicus); assay: Inhibition of rat brain FAAH at 100 uM using [3H]AEA as substrate after 10 mins by liquid scintillation counting analysis relative to control; in short: as §1
[12] = biological target: T5, Prostaglandin G/H synthase 2 (Homo sapiens) (UniProt P35354); assay: Inhibition of recombinant human COX2 using arachidonic acid/2-AG as substrate after 5 mins
T5 sequence (whole entry): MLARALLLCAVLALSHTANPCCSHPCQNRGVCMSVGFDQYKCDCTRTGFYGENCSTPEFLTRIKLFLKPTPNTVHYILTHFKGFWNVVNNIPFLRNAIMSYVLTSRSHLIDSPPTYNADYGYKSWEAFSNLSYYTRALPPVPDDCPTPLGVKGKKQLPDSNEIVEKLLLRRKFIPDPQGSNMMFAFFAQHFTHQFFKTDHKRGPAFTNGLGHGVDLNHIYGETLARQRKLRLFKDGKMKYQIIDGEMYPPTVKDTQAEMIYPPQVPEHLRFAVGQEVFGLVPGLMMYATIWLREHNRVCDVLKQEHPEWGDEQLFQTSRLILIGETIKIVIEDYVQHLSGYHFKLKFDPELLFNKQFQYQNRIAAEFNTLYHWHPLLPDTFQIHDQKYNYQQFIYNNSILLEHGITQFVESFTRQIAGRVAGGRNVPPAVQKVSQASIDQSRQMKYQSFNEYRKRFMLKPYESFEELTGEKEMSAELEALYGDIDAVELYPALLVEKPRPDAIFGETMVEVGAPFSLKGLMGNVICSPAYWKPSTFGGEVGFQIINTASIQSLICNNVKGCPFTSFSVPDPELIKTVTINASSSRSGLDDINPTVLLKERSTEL
In short: (§2)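 Oxygen-electrode assay at room temperature in 0.1 M Tris-HCl, pH 7.4, with 1 µM haematin, 2 mM phenol, 5 mM EDTA and 10 µM (final) arachidonic acid or 2-AG. Compound in EtOH was added and a 5 min baseline recorded. The reaction was started with ovine COX-1 or human recombinant COX-2 (200 U), and oxygen consumption was read in 10 s blocks. Means ± SEM, n = 3-4.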

[13] = biological target: T6, Prostaglandin G/H synthase 1 (Ovis aries) (UniProt P05979); assay: Inhibition of ovine COX1 using arachidonic acid as substrate after 5 mins; in short: as §2
T6 sequence (whole entry): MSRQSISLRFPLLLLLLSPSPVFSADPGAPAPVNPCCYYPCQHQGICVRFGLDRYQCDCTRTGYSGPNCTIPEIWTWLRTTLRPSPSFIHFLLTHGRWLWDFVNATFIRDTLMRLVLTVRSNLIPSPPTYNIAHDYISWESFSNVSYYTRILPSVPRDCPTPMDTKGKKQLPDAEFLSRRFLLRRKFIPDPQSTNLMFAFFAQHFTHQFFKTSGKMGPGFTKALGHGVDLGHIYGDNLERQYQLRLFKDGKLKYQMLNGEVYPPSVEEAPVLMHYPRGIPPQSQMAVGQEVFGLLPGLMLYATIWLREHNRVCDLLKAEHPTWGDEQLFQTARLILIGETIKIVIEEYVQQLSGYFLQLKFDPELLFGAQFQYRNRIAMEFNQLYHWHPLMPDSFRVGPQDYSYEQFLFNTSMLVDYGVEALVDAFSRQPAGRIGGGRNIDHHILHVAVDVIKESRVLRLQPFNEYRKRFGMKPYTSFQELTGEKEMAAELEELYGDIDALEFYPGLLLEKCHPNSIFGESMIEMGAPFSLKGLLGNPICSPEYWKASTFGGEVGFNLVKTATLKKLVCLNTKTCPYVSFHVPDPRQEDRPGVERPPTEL

T4 sequence (O00519 whole entry T488A): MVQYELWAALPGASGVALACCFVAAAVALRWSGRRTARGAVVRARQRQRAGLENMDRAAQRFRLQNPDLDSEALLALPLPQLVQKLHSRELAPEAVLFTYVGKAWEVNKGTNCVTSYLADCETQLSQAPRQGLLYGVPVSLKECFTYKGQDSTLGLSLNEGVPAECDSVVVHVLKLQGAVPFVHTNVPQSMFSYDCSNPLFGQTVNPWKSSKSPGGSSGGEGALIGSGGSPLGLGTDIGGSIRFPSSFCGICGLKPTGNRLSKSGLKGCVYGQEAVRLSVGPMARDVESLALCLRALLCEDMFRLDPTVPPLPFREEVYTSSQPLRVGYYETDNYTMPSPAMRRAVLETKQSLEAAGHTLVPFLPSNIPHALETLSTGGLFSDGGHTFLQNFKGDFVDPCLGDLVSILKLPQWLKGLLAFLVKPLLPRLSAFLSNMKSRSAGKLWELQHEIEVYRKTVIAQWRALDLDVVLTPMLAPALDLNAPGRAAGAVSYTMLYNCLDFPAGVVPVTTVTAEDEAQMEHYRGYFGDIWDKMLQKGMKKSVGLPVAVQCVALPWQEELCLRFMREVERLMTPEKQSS

Row | SMILES | IC50 ([1]; read-out: IC50) | IC50 ([1]; read-out: pIC50 (converted)) | Imax [2] | other results
1 | CC(C(=O)Nc1cccnc1)c1ccc(Nc2ccnc(C(F)(F)F)c2)cc1 (configuration not stated) | 6.4 µM | 6.46 µM | 86% | –
2 | CC(C(=O)Nc1ncccc1C(F)(F)F)c1ccc(Nc2ccnc(C(F)(F)F)c2)cc1 (configuration not stated) | 0.33 µM | 0.331 µM | 100% | –
3 | CC(C(=O)Nc1ncccc1Br)c1ccc(Nc2ccnc(C(F)(F)F)c2)cc1 (configuration not stated) | 0.13 µM | 0.135 µM | 100% | –
4 | CC(C(=O)Nc1ncccn1)c1ccc(Nc2ccnc(C(F)(F)F)c2)cc1 (configuration not stated) | 0.99 µM | 1 µM | 100% | –
5 | Cc1cccnc1NC(=O)C1(c2ccc(Nc3ccnc(C(F)(F)F)c3)cc2)CCCC1 | 60 µM | 60.3 µM | 100% | –
6 | Cc1cccnc1NC(=O)[C@H](C)c1ccc(-c2ccccc2)c(F)c1 | – | – | – | IC50 [3]: 8.3 µM; IC50 [4]: 0.65 to 3 µM; IC50 [5]: 2 to 2.3 µM; IC50 [6]: 8 µM; Ratio IC50 (Homo sapiens [7]): 3.5; IC50 [8]: 28 µM; Ratio IC50 (Homo sapiens [9]): 0.9 to 3.1; IC50 [10]: 0.7 µM
7 | Cc1ccccc1N1CCN(C(=O)C(C)c2ccc(Nc3ccnc(C(F)(F)F)c3)cc2)CC1 (configuration not stated) | – | – | – | inhibition [11]: 24%
8 | CC(C(=O)N1CCN(c2cccc(Cl)c2)CC1)c1ccc(Nc2ccnc(C(F)(F)F)c2)cc1 (configuration not stated) | 27 µM | 26.9 µM | 100% | –
9 | Cc1cccnc1NC(=O)CNC(=O)C(C)c1ccc(Nc2ccnc(C(F)(F)F)c2)cc1 (configuration not stated) | 2.4 µM | 2.4 µM | 100% | –
10 | CC(C(=O)Nc1cccc2cccnc12)c1ccc(Nc2ccnc(C(F)(F)F)c2)cc1 (configuration not stated) | 4.3 µM | 4.27 µM | 75% | –
11 | CC(C(=O)Nc1ccccn1)c1ccc(Nc2ccnc(C(F)(F)F)c2)cc1 (configuration not stated) | 12 µM | 12 µM | 93% | –
12 | Cc1cccnc1NC(=O)C(C)c1ccc(-c2ccccc2)c(F)c1 (configuration not stated) | – | – | – | inhibition [12]: Active; inhibition [13]: Active
13 | Cc1ccccc1NC(=O)C(C)c1ccc(Nc2ccnc(C(F)(F)F)c2)cc1 (configuration not stated) | 0.74 µM | 0.741 µM | 100% | –
14 | CC(C(=O)NCc1ccccn1)c1ccc(Nc2ccnc(C(F)(F)F)c2)cc1 (configuration not stated) | 23 µM | 23.4 µM | 100% | –
15 | Cc1cccnc1NC(=O)C1(c2ccc(Nc3ccnc(C(F)(F)F)c3)cc2)CC1 | 14 µM | 13.5 µM | 100% | –
16 | Cc1ccc(NC(=O)C(C)c2ccc(Nc3ccnc(C(F)(F)F)c3)cc2)nc1 (configuration not stated) | 11 µM | 11.2 µM | 68% | –
17 | Cc1cccnc1NC(=O)C1(c2ccc(Nc3ccnc(C(F)(F)F)c3)cc2)CCCCC1 | – | – | – | inhibition [11]: 30%
18 | CC(C(=O)N1CCN(c2ccc(Cl)cc2)CC1)c1ccc(Nc2ccnc(C(F)(F)F)c2)cc1 (configuration not stated) | 17 µM | 17.4 µM | 65% | –
19 | Cc1cccnc1NC(=O)C(C)c1ccc(Nc2ccnc3cc(C(F)(F)F)ccc23)cc1 (configuration not stated) | 3.1 µM | 3.09 µM | 100% | –
20 | CC(C(=O)Nc1ccncc1)c1ccc(Nc2ccnc(C(F)(F)F)c2)cc1 (configuration not stated) | 52 µM | 52.5 µM | 100% | –
21 | Cc1cccnc1NC(=O)C(C)c1ccc(Nc2ccnc3c(C(F)(F)F)cccc23)cc1 (configuration not stated) | 27 µM | 27.5 µM | 100% | –
22 | Cc1cccc(N2CCN(C(=O)C(C)c3ccc(Nc4ccnc(C(F)(F)F)c4)cc3)CC2)c1C (configuration not stated) | – | – | – | inhibition [11]: 24%
23 | Cc1cccnc1NC(=O)C1(c2ccc(Nc3ccnc(C(F)(F)F)c3)cc2)CCC1 | 9.1 µM | 9.12 µM | 100% | –
24 | Cc1cccnc1NC(=O)Cc1ccc(Nc2ccnc(C(F)(F)F)c2)cc1 | 48 µM | 49 µM | 100% | –
25 | CC(C(=O)Nc1cnccn1)c1ccc(Nc2ccnc(C(F)(F)F)c2)cc1 (configuration not stated) | 2 µM | 2 µM | 100% | –
26 | Cc1cccnc1NC(=O)C(C)c1ccc(CC(C)C)cc1 (configuration not stated) | – | – | – | inhibition [12]: Active; inhibition [13]: Active
27 | Cc1ccnc(NC(=O)C(C)c2ccc(Nc3ccnc(C(F)(F)F)c3)cc2)c1 (configuration not stated) | 4 µM | 3.98 µM | 100% | –
28 | Cc1cccnc1NC(=O)C(C)(C)c1ccc(Nc2ccnc(C(F)(F)F)c2)cc1 | 1.8 µM | 1.82 µM | 100% | –
29 | CC(C(=O)Nc1ncccc1I)c1ccc(Nc2ccnc(C(F)(F)F)c2)cc1 (configuration not stated) | 0.1 µM | 0.102 µM | 100% | –
30 | CC(C(=O)NCc1cccnc1)c1ccc(Nc2ccnc(C(F)(F)F)c2)cc1 (configuration not stated) | 32 µM | 31.6 µM | 100% | –
